HCT116 bCat-KO: beta-catenin-lacking colon tumor cell growth suppression | HCT116 beta-catenin knockout viability, CellTiter-Glo, 60 h; stronger effect = lower value | viability, % at 10 µM | 1.5% of 140,000 active;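 active = viability at or under a set limit, the compound median less 4 SD, cut at about 6% in these data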
PMI act hi M6P: activators of human phosphomannose isomerase at near-saturating mannose 6-phosphate; P34949; coupled PMI enzyme assay, resazurin fluorescence, 20 min; stronger effect = higher value; 1 = untreated enzyme, 0 = substrate-free blank; activation factor at 20 µM; 0.34% of 190,000 active; AID 1216;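 active = activation factor of 2 or more at 20 µM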
Target sequence (P34949 whole entry, looked up): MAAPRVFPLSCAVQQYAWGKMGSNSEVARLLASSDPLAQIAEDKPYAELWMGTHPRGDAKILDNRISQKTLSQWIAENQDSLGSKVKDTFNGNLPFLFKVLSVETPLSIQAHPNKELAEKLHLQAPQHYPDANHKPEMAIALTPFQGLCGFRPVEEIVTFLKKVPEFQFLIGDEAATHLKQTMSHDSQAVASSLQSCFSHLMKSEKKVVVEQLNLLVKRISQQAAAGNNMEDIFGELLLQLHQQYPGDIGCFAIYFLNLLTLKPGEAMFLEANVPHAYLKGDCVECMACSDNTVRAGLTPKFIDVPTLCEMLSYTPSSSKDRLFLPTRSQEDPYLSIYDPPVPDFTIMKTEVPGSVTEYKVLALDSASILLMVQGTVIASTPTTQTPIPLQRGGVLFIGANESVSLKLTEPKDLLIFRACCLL
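Test system: human PMI in coupled enzyme assay; Input: PMI at 15 ng/mL final; Medium: HEPES buffer, pH 7.4; Schedule: 20 min incubation at room temperature; Technique: resorufin fluorescence at Ex 544/Em 590 nm; Compound: 20 µM single dose; Probe or stimulus: Near-saturating mannose-6-phosphate, 1.0 mM.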
PMI act: activators of human phosphomannose isomerase. P34949. purified human PMI, coupled resazurin fluorescence, 20 min; stronger effect = higher value; 1 = vehicle control, 0 substrate-free wells. activation factor at 20 µM. 0.005% of 190,000 active;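 active = activation factor of 2 or more at 20 µM, relative to plate controls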
PTEN del growth: PTEN-deleted cell growth suppression | HCT116 PTEN-null viability, CellTiter-Glo, 60 h; stronger effect = lower value | viability, % at 10 µM | 1.2% of 140,000 active | AID 827;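 active = viability at or below a set limit, 4 SD under the median of all tested compounds, cut at about 3.7% in these data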;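 note: PTEN knockout HCT116 line with beta catenin targeted HCT116 as companion control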
L major viab: inhibitors of Leishmania major promastigote growth; Leishmania major promastigotes, resazurin fluorescence viability; inhibition, % at 10 µM; 9% of 200,000 active; AID 1063; in the data active = inhibition above about 50%;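 note: promastigotes grown with compound for 44 hours at 28 °C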
Of the large screens only hits and unclear results are named; the others gave an inactive call. In the library only some 9.6% were active in any assay of this set; here they are far more common.

CC(=O)CC1=NC(C)(C)Cc2ccccc21	none (no result: HCT116 bCat-KO, PTEN del growth)
O=C(COc1ncnc2scc(-c3ccc(Cl)cc3)c12)NCc1ccco1	none
Cc1ccc(C)c(NC(=S)N(Cc2ccc(Cl)cc2)Cc2ccc(C(=O)O)cc2)c1	none (no result: HCT116 bCat-KO, PTEN del growth)
COCCn1c(-c2cccc([N+](=O)[O-])c2)nc2c1c(=O)[nH]c(=O)n2Cc1ccccc1	L major viab 84.0
Cc1ccccc1/C=N/Nc1nc2ccccc2[nH]1	L major viab 79 (no result: HCT116 bCat-KO, PTEN del growth)
NNc1cc([N+](=O)[O-])cc2c1C(=O)N(Cc1ccccc1)S2=O (stereo unspecified)	none (no result: HCT116 bCat-KO, PTEN del growth)
CC(CCc1ccccc1)NC(=O)/C=C/c1ccc(Cl)cc1 (stereo unspecified)	L major viab 52
c1ccc(N2CCN(Cc3cn4cccnc4n3)CC2)cc1	none
COCCCNCCOCCOc1ccc(Cl)cc1C(C)(C)C	HCT116 bCat-KO 0.9, PTEN del growth 1.1, L major viab 100.1
COc1ccc(-n2ncc3c(NCCCN4CCOCC4)ncnc32)cc1	none
COC(=O)COc1ccc(S(=O)(=O)NCc2ccncc2)cc1	HCT116 bCat-KO 1.1
Cc1ccc(-c2nc(-c3cccnc3)sc2CC(=O)Nc2ccc3nc(C)sc3c2)cc1	none
CC(C)NC(=O)CC(=O)N/N=C/c1ccc(F)cc1	none
CC(=O)N(NC(=O)c1ccc(C)cc1)C1CC(=O)N(c2ccccc2Cl)C1=O (stereo unspecified)	none
Cc1nn(-c2ccccc2)c2sc(-c3n[nH]c(=S)o3)cc12	none
O=[N+]([O-])c1cc(C(F)(F)F)cc([N+](=O)[O-])c1NCCCN1CCOCC1	none (no result: HCT116 bCat-KO, PTEN del growth)
CCN(CC)S(=O)(=O)c1ccc(-c2nnc(SCC(=O)Nc3nc(C)cs3)o2)cc1	none
Clc1ccc(/C(Cc2nc3ccccc3[nH]2)=N\Nc2ccccc2)cc1	PMI act hi M6P 3 (no result: HCT116 bCat-KO, PTEN del growth)
O=[N+]([O-])c1ccc(O)c(/C=N/Nc2nn[nH]n2)c1	none (no result: HCT116 bCat-KO, PTEN del growth)
CC(=O)c1sc2nc(C)cc(C)c2c1N	none
Cc1ccc(C(=O)Nc2ccccc2SCC2CSc3nc4ccccc4c(=O)n32)cc1 (stereo unspecified)	L major viab 50.4
O=C(NCCN1CCOCC1)c1ccccc1[N+](=O)[O-]	none
CCOC(=O)C(C(=O)OCC)c1cc(Br)c2noc3c2c1C(=O)c1ccccc1-3	HCT116 bCat-KO 1.3, PTEN del growth 1.1, L major viab 100
CCOC(=O)C1(Cc2cccc(OC)c2)CCN(Cc2ccc(OC)c(OC)c2)CC1	L major viab 91 (no result: HCT116 bCat-KO, PTEN del growth)
COc1ccc(Cn2c(-c3ccc(C)cc3)nc3c(c(=O)c4ccccc4n3C)c2=O)cc1	L major viab 87.6
COc1ccccc1C(=O)OCC(=O)NC(=O)NCc1ccccc1	none (no result: HCT116 bCat-KO, PTEN del growth)
CCOc1cc(S(=O)(=O)N2CCN(CC)CC2)ccc1Cl	L major viab 89.7
C/C(=N/N=C1/NC(=O)CC(C(=O)Nc2ccccc2)S1)c1cccs1 (stereo unspecified)	L major viab 78
COc1ccccc1NC(=S)NCCN1CCOCC1	none
Cc1cc(C)cc(NC(=O)COc2ccc3c(C)c(Cc4ccccc4)c(=O)oc3c2)c1	L major viab 93.9
Cc1ccc(OCC(=O)N2CCc3ccccc32)cc1	none
CCC(=O)N1CCN(c2ccc(OC)cc2[N+](=O)[O-])CC1	none
CCOC(=O)Cc1ccc(NCc2ccc(Cl)cc2)cc1	L major viab 100 (no result: HCT116 bCat-KO, PTEN del growth)
CN1CCN(c2ccc(NC(=O)c3ccc(C#N)cc3F)cc2Cl)CC1	none (no result: HCT116 bCat-KO, PTEN del growth)
Cc1ccc(-n2c(-c3ccc(Br)cc3)c[n+]3c2CCc2ccc4cccnc4c2-3)cc1	HCT116 bCat-KO 1.5, PTEN del growth 0.8, L major viab 100
COCc1cc(CN2CCN(Cc3ccsc3)C(CCO)C2)ccc1OC (stereo unspecified)	none (no result: HCT116 bCat-KO, PMI act hi M6P, PMI act, PTEN del growth)
COc1cc(OC)c(NS(=O)(=O)c2cccc(C(=O)OCC(=O)NCC3CCCO3)c2)cc1Cl (stereo unspecified)	L major viab 80 (no result: HCT116 bCat-KO, PTEN del growth)
CCOC(=O)/C(C#N)=C/c1cc2ccccc2nc1N1CCOCC1	none
Cc1cc(NS(=O)(=O)c2ccc(NC(=O)c3cc(-c4ccccc4Cl)nc4ccccc34)cc2)no1	L major viab 60
O=C(NCC(c1cccnc1)N1CCN(c2ccccc2)CC1)c1ccco1 (stereo unspecified)	L major viab 89 (no result: HCT116 bCat-KO, PMI act hi M6P, PMI act, PTEN del growth)
CCO[C@H]1OC(C(=O)NCc2ccccc2)=C[C@@H](c2ccc(C(F)(F)F)cc2)[C@@H]1CCCO	L major viab 53 (no result: HCT116 bCat-KO, PTEN del growth)
CS(=O)(=O)N1CCN(c2ccc(C(=O)N3CCOCC3)cc2[N+](=O)[O-])CC1	none (no result: HCT116 bCat-KO, PTEN del growth)
COc1ccc2c(c1)Cc1sc(NC(=O)c3ccco3)nc1-2	L major viab 53
O=C(CN1C2=NCCCN2c2ccccc21)c1ccc(Cl)cc1Cl	L major viab 100
CCN(CC)S(=O)(=O)c1cccc(C(=O)N/N=C/c2ccc(O)c(O)c2O)c1	none
O=C(O)c1ccc(COc2ccccc2/C=C2\NC(=O)N(Cc3ccccc3F)C2=O)cc1	none (no result: HCT116 bCat-KO, PTEN del growth)
COc1ccc(S(=O)(=O)n2nc(C)cc2C)c(C)c1C	L major viab 50
CCN(Cc1cc(=O)n2ccsc2n1)Cc1nc2ccccc2c(=O)[nH]1	none (no result: HCT116 bCat-KO, PTEN del growth)
O=C(N/C(=C/c1cccc([N+](=O)[O-])c1)C(=O)N1CCCCC1)c1cccs1	L major viab 90
CCOCCCn1c(SCC(=O)/C(C#N)=C(\C)N)nc2ccccc2c1=O	none
COc1ccc(O)c(/C=N/n2c(-c3ccco3)csc2=Nc2cccnc2)c1	L major viab 91.2
Cc1cc2ccccn2c1C(=O)c1cc([N+](=O)[O-])cc([N+](=O)[O-])c1	L major viab 100 (no result: HCT116 bCat-KO, PTEN del growth)
CC(Cc1ccccc1)C(=O)NCc1ccncc1 (stereo unspecified)	none
CCc1cccc(C)c1NC(=S)NCCc1c(C)[nH]c2ccc(C)cc12	HCT116 bCat-KO 3.5
O=C(c1ccc(Cl)c(S(=O)(=O)Nc2ccccc2C(=O)N2CCc3ccccc3C2)c1)N1CCc2ccccc2C1	L major viab 78.1
COc1ccc(/C=N/NC(=O)c2ccccc2F)cc1CN1CCN(c2ccc(F)cc2)CC1	L major viab 67.4
O=C(NCCN1CCOCC1)c1cc2cc([N+](=O)[O-])ccc2s1	L major viab 66.4 (no result: HCT116 bCat-KO, PTEN del growth)
Cc1cc(C(=O)CSc2nnnn2C)c(C)n1-c1ccc2c(c1)OCCO2	none
CCCCNCCCOc1ccc(C)cc1Br	L major viab 90 (no result: HCT116 bCat-KO, PTEN del growth)
O=C1OC(/C=C/c2ccc(Cl)cc2)=NC/1=C/c1ccco1	none
O=C(CSc1nc2[nH]ncc2c(=O)[nH]1)NCc1ccc(F)cc1	none
O=C(NC1CS(=O)(=O)CC1NCc1ccco1)c1ccccc1 (stereo unspecified)	none
O=C(Nc1nccs1)c1ccc2c(=O)n3c(nc2c1)CCCCC3	none
CCCn1nc(C(=O)NC2CCCc3ccccc32)c2ccccc2c1=O (stereo unspecified)	none

Screening data from PubChem BioAssay.
